In ChEMBL document CHEMBL3085645, “Design, synthesis and biological evaluation of phosphorodiamidate prodrugs of antiviral and anticancer nucleosides” (Eur J Med Chem, 2013):

Columns and labels:
[1] = tested on: Human immunodeficiency virus 2; assay: Antiviral activity against HIV2 ROD infected in human CEM cells assessed as virus-induced giant cell formation after 4 days by microscopic analysis; format: functional, organism-based; conditions: Human immunodeficiency virus 2, ISOLATE ROD, CCRF-CEM, 96 h
Outline: (§1)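 CEM cells (∼3 × 10^5 cells/cm3) infected with 100 CCID50/mL of HIV-1(IIIB) or HIV-2(ROD), seeded into wells with compound dilutions. Giant cell formation examined microscopically after 4 days at 37 °C.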

CCRF-CEM [2] = assay: Cytostatic activity against human CEM cells assessed as growth inhibition after 3 days by particle counting analysis; format: functional, cell-based; conditions: 72 h
Outline: (§2)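 Tumor cells seeded and exposed to a range of compound concentrations. Cell number counted with a particle counter after 2 days (L1210, L1210/TK) or 3 days (CEM, CEM/TK, HeLa, HeLa TK, Caco-2, Colo-320).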

CCRF-CEM [3] = assay: Cytotoxicity against human CEM cells; format: cell-based
[4] = tested on: Human immunodeficiency virus 1; assay: Antiviral activity against HIV1 3B infected in human CEM cells assessed as virus-induced giant cell formation after 4 days by microscopic analysis; format: functional, organism-based; conditions: Human immunodeficiency virus 1, 3B, CCRF-CEM, 96 h; outline: as §1
HeLa [5] = assay: Cytostatic activity against human HeLa cells assessed as growth inhibition after 3 days by particle counting analysis; format: functional, cell-based; conditions: 72 h; outline: as §2
L1210 [6] = assay: Cytostatic activity against mouse L1210 cells assessed as growth inhibition after 2 days by particle counting analysis; format: functional, cell-based; conditions: L1210, 48 h; outline: as §2
Felid alphaherpesvirus 1 = assay: Antiviral activity against Feline herpesvirus infected in cat CRFK cells assessed as inhibition of virus-induced cytopathicity; format: functional, organism-based; conditions: Felid alphaherpesvirus 1, CRFK
Human alphaherpesvirus 1 [7] = assay: Antiviral activity against Herpes simplex virus 1 KOS infected in HEL cells assessed as inhibition of virus-induced cytopathicity; format: functional, organism-based; conditions: Human alphaherpesvirus 1, KOS
Human alphaherpesvirus 1 [8] = assay: Antiviral activity against acyclovir-resistant thymidine kinase-deficient Herpes simplex virus 1 KOS infected in HEL cells assessed as inhibition of virus-induced cytopathicity; format: functional, organism-based; conditions: Human alphaherpesvirus 1, KOS
[9] = Cytotoxicity against HEL cells; format: cell-based; conditions: human
Human alphaherpesvirus 2 = assay: Antiviral activity against Herpes simplex virus 2 G infected in HEL cells assessed as inhibition of virus-induced cytopathicity; format: functional, organism-based; conditions: Human alphaherpesvirus 2, strain G
HeLa [10] = assay: Cytostatic activity against thymidine kinase-deficient human HeLa cells assessed as growth inhibition after 3 days by particle counting analysis; format: functional, cell-based; conditions: 72 h; outline: as §2
CCRF-CEM [11] = assay: Cytostatic activity against thymidine kinase-deficient human CEM cells assessed as growth inhibition after 3 days by particle counting analysis; format: functional, cell-based; conditions: 72 h; outline: as §2
COLO 320 = assay: Cytostatic activity against human COLO320 cells assessed as growth inhibition after 3 days by particle counting analysis; format: functional, cell-based; conditions: COLO 320, 72 h; outline: as §2
L1210 [12] = assay: Cytostatic activity against thymidine kinase-deficient mouse L1210 cells assessed as growth inhibition after 2 days by particle counting analysis; format: functional, cell-based; conditions: L1210, 48 h; outline: as §2
Caco-2 = assay: Cytostatic activity against human Caco2 cells assessed as growth inhibition after 3 days by particle counting analysis; format: functional, cell-based; conditions: Caco-2, 72 h; outline: as §2

SMILES | EC50 [1] | IC50 (CCRF-CEM [2]) | CC50 (CCRF-CEM [3]) | EC50 [4] | IC50 (HeLa [5]) | IC50 (L1210 [6]) | EC50 (Felid alphaherpesvirus 1) | EC50 (Human alphaherpesvirus 1 [7]) | EC50 (Human alphaherpesvirus 1 [8]) | MCC [9] | EC50 (Human alphaherpesvirus 2) | IC50 (HeLa [10]) | IC50 (CCRF-CEM [11]) | IC50 (COLO 320) | IC50 (L1210 [12]) | IC50 (Caco-2)
Nc1ncnc2c1ncn2[C@H]1CC[C@@H](CO)O1 | 2.8 µM | > 250 µM | > 250 µM | 7.2 µM | > 250 µM | > 250 µM |  |  |  |  |  |  |  |  |  | 
CCCCCc1ccc(-c2cc3cn([C@H]4C[C@H](O)[C@@H](COP(=O)(N[C@@H](C)C(=O)OCc5ccccc5)N[C@@H](C)C(=O)OCc5ccccc5)O4)c(=O)nc3o2)cc1 |  |  |  |  |  |  | > 100 µM | > 100 µM | > 100 µM | > 100 µM | > 100 µM |  |  |  |  | 
Cc1cn([C@H]2C=C[C@@H](COP(=O)(N[C@@H](C)C(=O)OCc3ccccc3)N[C@@H](C)C(=O)OCc3ccccc3)O2)c(=O)[nH]c1=O | 0.096 µM | 92 µM |  | 0.14 µM | 116 µM | 8.9 µM |  |  |  |  |  | 29 µM | 46 µM | 133 µM | 7.4 µM | 241 µM
Cc1cn([C@H]2C=C[C@@H](COP(=O)(N[C@@H](C)C(=O)OC3CCCCC3)N[C@@H](C)C(=O)OC3CCCCC3)O2)c(=O)[nH]c1=O | 0.38 µM | 73 µM |  | 0.15 µM | 96 µM | 29 µM |  |  |  |  |  | 36 µM | 54 µM |  | 25 µM | 135 µM
Cc1cn([C@H]2C=C[C@@H](COP(=O)(N[C@@H](C)C(=O)OCC(C)(C)C)N[C@@H](C)C(=O)OCC(C)(C)C)O2)c(=O)[nH]c1=O | 0.14 µM | 96 µM |  | 0.09 µM | 110 µM | 47 µM |  |  |  |  |  | 53 µM | 37 µM | 30 µM | 23 µM | 174 µM
C[C@H](NP(=O)(N[C@@H](C)C(=O)OCC(C)(C)C)OC[C@@H]1CC[C@H](n2cnc3c(N)ncnc32)O1)C(=O)OCC(C)(C)C | 0.049 µM | 36 µM | 35 µM | 0.1 µM |  | 76 µM |  |  |  |  |  |  |  |  |  | 
CC(=O)Nc1ccn([C@H]2CS[C@@H](CO)O2)c(=O)n1 |  | > 250 µM |  |  | 242 µM | > 250 µM |  |  |  |  |  | > 250 µM | > 250 µM | ≥ 250 µM | > 250 µM | > 250 µM
CC(=O)Nc1ccn([C@H]2CS[C@@H](COP(=O)(N[C@@H](C)C(=O)OCc3ccccc3)N[C@@H](C)C(=O)OCc3ccccc3)O2)c(=O)n1 |  | 120 µM |  |  | 155 µM |  |  |  |  |  |  |  |  | > 250 µM |  | ≥ 250 µM
C[C@H](NP(=O)(N[C@@H](C)C(=O)OCc1ccccc1)OC[C@H]1O[C@@H](n2ccc(N)nc2=O)CS1)C(=O)OCc1ccccc1 | > 50 µM | 116 µM |  | > 50 µM | 93 µM | 86 µM |  |  |  |  |  | 38 µM | 106 µM | 85 µM | 57 µM | 87 µM
C[C@H](NP(=O)(N[C@@H](C)C(=O)OCc1ccccc1)OC[C@@H]1C=C[C@H](n2cnc3c(NC4CC4)nc(N)nc32)C1)C(=O)OCc1ccccc1 | 1.1 µM | 19 µM |  | 0.56 µM | 23 µM | 54 µM |  |  |  |  |  |  |  |  |  | 
C[C@H](NP(=O)(N[C@@H](C)C(=O)OCC(C)(C)C)OC[C@@H]1C=C[C@H](n2cnc3c(NC4CC4)nc(N)nc32)C1)C(=O)OCC(C)(C)C | 1.2 µM | 27 µM |  | 1.5 µM | 36 µM | 48 µM |  |  |  |  |  |  |  |  |  | 
C[C@H](NP(=O)(N[C@@H](C)C(=O)OCc1ccccc1)OC[C@H]1O[C@@H](n2cnc(C(N)=O)c2N)[C@H](O)[C@@H]1O)C(=O)OCc1ccccc1 |  | > 250 µM |  |  | > 250 µM | > 250 µM | > 100 µM | > 100 µM | > 100 µM | > 100 µM | > 100 µM | > 250 µM |  |  |  | 
COC(=O)[C@H](C)NP(=O)(N[C@@H](C)C(=O)OC)OC[C@H]1O[C@@H](n2cnc(C(N)=O)c2N)[C@H](O)[C@@H]1O |  | > 250 µM |  |  | > 250 µM | ≥ 250 µM | > 100 µM | > 100 µM | > 100 µM | > 100 µM | > 100 µM | > 250 µM |  |  |  | 
Cc1cn([C@H]2C[C@H](N=[N+]=[N-])[C@@H](COP(=O)(N[C@@H](C)C(=O)OCc3ccccc3)N[C@@H](C)C(=O)OCc3ccccc3)O2)c(=O)[nH]c1=O | 0.03 µM |  | 30 µM | 0.0092 µM |  |  |  |  |  |  |  |  |  |  |  | 
Cc1cn([C@H]2C[C@H](N=[N+]=[N-])[C@@H](COP(=O)(N[C@@H](C)C(=O)OCC(C)(C)C)N[C@@H](C)C(=O)OCC(C)(C)C)O2)c(=O)[nH]c1=O | 0.013 µM |  | 75 µM | 0.0083 µM |  |  |  |  |  |  |  |  |  |  |  | 
